Drawing on ChEMBL document CHEMBL4196061, “Novel topoisomerase I inhibitors. Syntheses and biological evaluation of phosphorus substituted quinoline derivates with antiproliferative activity” (Eur J Med Chem, 2018), this text covers inhibition and IC50 for ten compounds.

Assay [1] deals with T1, DNA topoisomerase 1 (Homo sapiens) (UniProt P11387).
T1 sequence (whole entry): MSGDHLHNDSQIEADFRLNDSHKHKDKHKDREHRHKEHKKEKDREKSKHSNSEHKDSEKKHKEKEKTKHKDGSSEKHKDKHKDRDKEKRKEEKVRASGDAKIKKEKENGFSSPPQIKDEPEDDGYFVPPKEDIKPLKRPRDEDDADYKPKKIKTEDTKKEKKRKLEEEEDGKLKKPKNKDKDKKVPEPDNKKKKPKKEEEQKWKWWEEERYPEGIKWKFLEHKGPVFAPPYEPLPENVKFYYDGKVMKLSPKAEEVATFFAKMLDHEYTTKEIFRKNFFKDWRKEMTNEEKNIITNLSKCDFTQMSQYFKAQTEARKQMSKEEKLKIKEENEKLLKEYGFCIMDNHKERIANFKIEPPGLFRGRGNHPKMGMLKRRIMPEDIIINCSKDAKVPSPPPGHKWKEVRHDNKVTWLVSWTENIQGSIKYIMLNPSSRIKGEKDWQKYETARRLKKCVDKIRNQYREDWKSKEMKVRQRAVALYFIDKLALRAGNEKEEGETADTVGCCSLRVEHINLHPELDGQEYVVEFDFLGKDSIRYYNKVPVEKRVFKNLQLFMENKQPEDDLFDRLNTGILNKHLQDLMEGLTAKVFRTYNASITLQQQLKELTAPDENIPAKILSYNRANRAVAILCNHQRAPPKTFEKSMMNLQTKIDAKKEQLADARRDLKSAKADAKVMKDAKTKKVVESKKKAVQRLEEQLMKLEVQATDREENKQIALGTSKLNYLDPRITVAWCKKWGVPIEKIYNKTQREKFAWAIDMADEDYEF
As to the kind of experiment: Inhibition of recombinant human topoisomerase 1-mediated DNA relaxation expressed in Saccharomyces cerevisiae TopI null strain RS190 at 80 uM using negatively supercoiled pUC18 as substrate pretreated with enzyme for 15 mins followed by substrate addition measured after 3 mins by agarose gel electrophoresis. Put shortly:
(§1)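 Human TopI was expressed from pHT143 (GAL promoter) in yeast RS190 and affinity-purified. Reactions used 110 ng/µL TopI and 0.5 µg supercoiled pUC18 in 20 µl buffer (20 mM Tris–HCl, 0.1 mM Na2EDTA, 10 mM MgCl2, 50 µg/mL acetylated BSA, 150 mM KCl, pH 7.5). Drug was mixed with enzyme before DNA was added, and reactions were stopped with SDS. Products were resolved on 1% agarose in TBE and stained with gel red.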

The test system of another assay is MRC5. The assay is described as follows: Antiproliferative activity against human MRC5 cells after 48 hrs by CCK-8 assay. In kind it is cell-based. The following applies: MRC5, 48 h. Put shortly:
(§2)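 Cells seeded at 2-4 x 10^3 per well and grown overnight in 0.1 mL medium with 10% FBS at 37 °C under 5% CO2. Drugs were added on day 2 and cells incubated 48 h. CCK-8 was then added for 2 h at 37 °C and absorbance read at 450 nm. IC50 values were reported.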
On the technique in general: Formazan colour is commonly taken as a measure of viable cells.

The subject of another assay is SK-OV-3. The assay is described as follows: Antiproliferative activity against human SKOV3 cells after 48 hrs by CCK-8 assay. The class given is functional, cell-based. Particulars: SK-OV-3, 48 h. Put shortly: as §2
In another assay the test system is HEK293. The assay is described as follows: Antiproliferative activity against human HEK293 cells after 48 hrs by CCK-8 assay. The following applies: HEK293, 48 h.
For assay [2], the target named is T1, DNA topoisomerase 1 (Homo sapiens). As to the kind of experiment: Inhibition of recombinant human topoisomerase 1-mediated DNA relaxation expressed in Saccharomyces cerevisiae TopI null strain RS190 at 40 uM using negatively supercoiled pUC18 as substrate pretreated with enzyme for 15 mins followed by substrate addition measured after 3 mins by agarose gel electrophoresis. In a few lines: as §1

Assay [3] has the same target. As to the kind of experiment: Inhibition of recombinant human topoisomerase 1-mediated DNA relaxation expressed in Saccharomyces cerevisiae TopI null strain RS190 at 80 uM using negatively supercoiled pUC18 as substrate pretreated with enzyme for 15 mins followed by substrate addition measured after 15 secs by agarose gel electrophoresis. In a few lines: as §1
The test system of the next assay is A549. As to the kind of experiment: Antiproliferative activity against human A549 cells after 48 hrs by CCK-8 assay. The class given is functional, cell-based. Particulars: A549, 48 h. Put shortly: as §2
In assay [4] the target is T1, DNA topoisomerase 1 (Homo sapiens). The assay is described as follows: Inhibition of recombinant human topoisomerase 1-mediated DNA relaxation expressed in Saccharomyces cerevisiae TopI null strain RS190 at 20 uM using negatively supercoiled pUC18 as substrate pretreated with enzyme for 15 mins followed by substrate addition measured after 3 mins by agarose gel electrophoresis. In a few lines: as §1

The target is the same in assay [5]. As to the kind of experiment: Inhibition of recombinant human topoisomerase 1-mediated DNA relaxation expressed in Saccharomyces cerevisiae TopI null strain RS190 at 80 uM using negatively supercoiled pUC18 as substrate pretreated with enzyme for 15 mins followed by substrate addition measured after 1 min by agarose gel electrophoresis. Put shortly:
as §1

For assay [6] the target is unchanged. The assay is described as follows: Inhibition of recombinant human topoisomerase 1-mediated DNA relaxation expressed in Saccharomyces cerevisiae TopI null strain RS190 at 60 uM using negatively supercoiled pUC18 as substrate pretreated with enzyme for 15 mins followed by substrate addition measured after 3 mins by agarose gel electrophoresis. In a few lines:
as §1

Assay [7] shares this target. As to the kind of experiment: Inhibition of recombinant human topoisomerase 1-mediated DNA relaxation expressed in Saccharomyces cerevisiae TopI null strain RS190 at 10 uM using negatively supercoiled pUC18 as substrate pretreated with enzyme for 15 mins followed by substrate addition measured after 3 mins by agarose gel electrophoresis. Put shortly: as §1

The inhibition is the change of the read-out against control, counted positive when it falls. One may read the IC50 as the concentration needed to halve the response being measured. A lower IC50 goes with greater potency. On to `FC(F)(F)c1ccc(-c2cc(-c3ccccc3)c3cccc(P(=S)(c4ccccc4)c4ccccc4)c3n2)cc1`, for which the inhibition is 81% in [1]; 18% in assay [2]; 81% in assay [3]; 10% in assay [4]; 81% in [5]; 24% in [6]. Also, the inhibition in [7] was 8%. Moreover, the IC50 in the assay with MRC5, in the assay on SK-OV-3, with HEK293 and in the assay with A549 was above 50 µM in each case.
For `Fc1ccc([C@H]2C[C@@H](c3ccc(F)cc3)Nc3c2cccc3P(=S)(c2ccccc2)c2ccccc2)cc1`, the inhibition in assay [1] worked out at 75%; in [2], 17%; in [3], 85%; in assay [4] it was 17%; in [5], 84%; in [6], 19%. In addition, the inhibition in [7] was found to be 17%. In addition, the IC50 in the assay on MRC5 was above 50 µM; in the assay on SK-OV-3, above 50 µM; with HEK293, above 50 µM; in the assay with A549, 0.03 µM.
On to `Fc1ccc([C@H]2C[C@@H](c3ccc(F)cc3)Nc3c2cccc3P(c2ccccc2)c2ccccc2)cc1`, for which the inhibition amounted to 75% in assay [1]; 0% in [2]; 78% in assay [3]; 0% in assay [4]; 75% in [5]; 20% in assay [6]. Besides, the inhibition in [7] was 0%. The IC50 is above 50 µM in the assay on MRC5, above 50 µM in the assay on SK-OV-3, above 50 µM with HEK293 and 0.08 µM with A549.
Regarding `S=P(c1ccccc1)(c1ccccc1)c1cccc2c1N[C@H](c1ccc3ccccc3c1)C[C@@H]2c1ccccc1`, the inhibition in assay [1] was found to be 76%; in assay [2], 19%; in assay [3] it was 76%; in [4], 16%; in [5] it was 76%; in assay [6], 28%. Moreover, the inhibition in assay [7] amounted to 15%. The IC50 with MRC5 is above 50 µM; in the assay with SK-OV-3, above 50 µM; with HEK293, above 50 µM; in the assay on A549, 0.27 µM.
For the compound `Cc1ccc([C@H]2C[C@@H](c3ccccc3)Nc3c2cccc3P(c2ccccc2)c2ccccc2)cc1`, the inhibition in assay [1] stood at 76%; in assay [2], 17%; in assay [3], 80%; in assay [4] it was 16%; in assay [5], 79%; in [6] it was 22%. The inhibition in assay [7] was 0%. Besides, the IC50 with MRC5 was above 50 µM; with SK-OV-3, above 50 µM; with HEK293 it was above 50 µM; in the assay with A549, 0.11 µM.
Take `Cc1ccc([C@H]2C[C@@H](c3ccc(F)cc3)Nc3c2cccc3P(c2ccccc2)c2ccccc2)cc1`: the inhibition in assay [1] worked out at 92%; in assay [2], 52%; in assay [3] it was 96%; in [4], 28%; in assay [5], 92%; in assay [6], 53%. The inhibition in assay [7] stood at 20%. Also, the IC50 in the assay with MRC5 was above 50 µM; in the assay with SK-OV-3 it was above 50 µM; in the assay on HEK293, above 50 µM; in the assay on A549 it was 0.25 µM.
For the compound `S=P(c1ccccc1)(c1ccccc1)c1cccc2c1N[C@H](c1ccccc1)C[C@@H]2c1ccccc1`, the inhibition in assay [1] turned out to be 76%; in [2], 0%; in assay [3], 81%; in assay [4] it was 0%; in [5] it was 81%; in assay [6], 0%. In addition, the inhibition in assay [7] stood at 0%. Also, the IC50 in the assay with MRC5 was above 50 µM; in the assay on SK-OV-3, above 50 µM; with HEK293, above 50 µM; in the assay with A549, 0.16 µM.
Consider `c1ccc([C@H]2C[C@@H](c3ccccc3)Nc3c2cccc3P(c2ccccc2)c2ccccc2)cc1`, for which the inhibition in assay [1] turned out to be 85%; in assay [2], 0%; in assay [3] it was 85%; in [4], 0%; in assay [5], 85%; in assay [6], 0%. For the same compound, the inhibition in [7] stood at 0%. The IC50 with MRC5 is above 50 µM; with SK-OV-3, above 50 µM; in the assay with HEK293, above 50 µM; in the assay on A549 it was 0.6 µM.
For `O=P(c1ccccc1)(c1ccccc1)c1cccc2c1N[C@H](c1ccccn1)C[C@@H]2c1ccccc1`, the inhibition in [1] was 76%; in assay [2] it was 24%; in assay [3], 92%; in [4], 19%; in assay [5] it was 85%; in [6], 34%. Also, in assay [7], the inhibition was found to be 19%. Besides, the IC50 in the assay with MRC5 is above 50 µM; in the assay with SK-OV-3 it was 19.1 µM; with HEK293 it was 14.8 µM; in the assay on A549 it was 3.8 µM.
For the compound `O=P(c1ccccc1)(c1ccccc1)c1cccc2c(-c3ccccc3)cc(-c3ccc(F)cc3)nc12`, the inhibition was determined as 25% in [1], 28% in [3] and 28% in assay [5]. Further, the IC50 is above 50 µM in the assay on MRC5, 8.16 µM in the assay on SK-OV-3, 17.2 µM in the assay with HEK293 and 2.26 µM in the assay with A549.
